Tests used:
Assay type in all cases: functional
[1] = tested on: BT-549; assay: Growth inhibition of human BT549 cells
[2] = tested on: SF-268; assay: Growth inhibition of human SF268 cells
[3] = tested on: SK-MEL-2; assay: Growth inhibition of human SK-MEL-2 cells assessed tumor cell growth at 10^-5 M; design: scale not given: the % may be the effect or the level left
Method in brief: (§1)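 NCI 60-human-tumor-cell-line panel screen. Each compound was tested at a single concentration of 10^-5 M, and percent growth of tumor cells was recorded for each cell line. Growth inhibition was expressed from these percent-growth values.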

[4] = tested on: NCI-H226; assay: Growth inhibition of human NCI-H226 cells
[5] = tested on: UO-31; assay: Growth inhibition of human UO31 cells assessed tumor cell growth at 10^-5 M; design: scale not given: the % may be the effect or the level left
Method in brief: (§2)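 Single-dose screen at 10^-5 M across the 60 human tumor cell line panel, run to NCI standards. The value is the percent growth of each cell line in the presence of compound. Compounds active at this dose moved on to five-concentration testing (10^-4 to 10^-8 M).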

[6] = tested on: COLO 205; assay: Growth inhibition of human COLO205 cells
[7] = tested on: EKVX; assay: Growth inhibition of human EKVX cells
[8] = tested on: A549; assay: Growth inhibition of human A549 cells assessed tumor cell growth at 10^-5 M; design: scale not given: the % may be the effect or the level left; method in brief: as §1
[9] = tested on: NCI-H23; assay: Growth inhibition of human NCI-H23 cells
[10] = tested on: Malme-3M; assay: Growth inhibition of human MALME-3M cells
[11] = tested on: SW-620; assay: Growth inhibition of human SW620 cells assessed tumor cell growth at 10^-5 M; design: scale not given: the % may be the effect or the level left; method in brief: as §2
[12] = Growth inhibition of human Hs 578T cells
[13] = tested on: M14; assay: Growth inhibition of human M14 cells assessed tumor cell growth at 10^-5 M; design: scale not given: the % may be the effect or the level left; method in brief: as §1
[14] = tested on: DU-145; assay: Growth inhibition of human DU145 cells assessed tumor cell growth at 10^-5 M; design: scale not given: the % may be the effect or the level left; method in brief: as §1
[15] = Growth inhibition of human […] cells assessed tumor cell growth at 10^-5 M; design: scale not given: the % may be the effect or the level left; method in brief: as §1
[16] = tested on: 786-0; assay: Growth inhibition of human 786-0 cells assessed tumor cell growth at 10^-5 M; design: scale not given: the % may be the effect or the level left; method in brief: as §1
[17] = tested on: U-251; assay: Growth inhibition of human U251 cells assessed tumor cell growth at 10^-5 M; design: scale not given: the % may be the effect or the level left; method in brief: as §2
[18] = tested on: LOX IMVI; assay: Growth inhibition of human LOXIMVI cells assessed tumor cell growth at 10^-5 M; design: scale not given: the % may be the effect or the level left; method in brief: as §1
[19] = tested on: SNB-75; assay: Growth inhibition of human SNB75 cells assessed tumor cell growth at 10^-5 M; design: scale not given: the % may be the effect or the level left; method in brief: as §2
[20] = tested on: NCI-H460; assay: Growth inhibition of human NCI-H460 cells
[21] = tested on: MDA-MB-231; assay: Growth inhibition of human MDA-MB-231 cells
[22] = tested on: HCC 2998; assay: Growth inhibition of human HCC2998 cells assessed tumor cell growth at 10^-5 M; design: scale not given: the % may be the effect or the level left; method in brief: as §1
[23] = tested on: MDA-MB-435; assay: Growth inhibition of human MDA-MB-435 cells assessed tumor cell growth at 10^-5 M; design: scale not given: the % may be the effect or the level left; method in brief: as §1
[24] = tested on: RXF 393; assay: Growth inhibition of human RXF393 cells assessed tumor cell growth at 10^-5 M; design: scale not given: the % may be the effect or the level left; method in brief: as §1
[25] = tested on: NCI-H460; assay: Growth inhibition of human NCI-H460 cells assessed tumor cell growth at 10^-5 M; design: scale not given: the % may be the effect or the level left; method in brief: as §1
[26] = tested on: IGROV-1; assay: Growth inhibition of human IGROV1 cells assessed tumor cell growth at 10^-5 M; design: scale not given: the % may be the effect or the level left; method in brief: as §1
[27] = tested on: SR; assay: Growth inhibition of human SR cells
[28] = tested on: NCI-H322M; assay: Growth inhibition of human NCI-H322M cells assessed tumor cell growth at 10^-5 M; design: scale not given: the % may be the effect or the level left; method in brief: as §1
[29] = tested on: ACHN; assay: Growth inhibition of human ACHN cells
[30] = tested on: OVCAR-8; assay: Growth inhibition of human OVCAR8 cells
[31] = tested on: CCRF-CEM; assay: Growth inhibition of human CCRF-CEM cells
[32] = tested on: HOP-62; assay: Growth inhibition of human HOP62 cells assessed tumor cell growth at 10^-5 M; design: scale not given: the % may be the effect or the level left; method in brief: as §1
[33] = tested on: A498; assay: Growth inhibition of human A498 cells
[34] = tested on: PC-3; assay: Growth inhibition of human PC3 cells
[35] = tested on: OVCAR-3; assay: Growth inhibition of human OVCAR3 cells assessed tumor cell growth at 10^-5 M; design: scale not given: the % may be the effect or the level left; method in brief: as §1
[36] = tested on: LOX IMVI; assay: Growth inhibition of human LOXIMVI cells
[37] = tested on: ACHN; assay: Growth inhibition of human ACHN cells assessed tumor cell growth at 10^-5 M; design: scale not given: the % may be the effect or the level left; method in brief: as §1
[38] = tested on: UACC-257; assay: Growth inhibition of human UACC257 cells
[39] = tested on: SF-539; assay: Growth inhibition of human SF539 cells
[40] = tested on: IGROV-1; assay: Growth inhibition of human IGROV1 cells
Method in brief: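 Follow-up panel testing at five concentrations (10^-4, 10^-5, 10^-6, 10^-7 and 10^-8 M) across the 60 human tumor cell lines. GI50 was obtained for each line from the concentration-response data, with the panel average GI50 also reported.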

[41] = tested on: MCF7; assay: Growth inhibition of human MCF7 cells assessed tumor cell growth at 10^-5 M; design: scale not given: the % may be the effect or the level left; method in brief: as §1
[42] = tested on: SK-MEL-5; assay: Growth inhibition of human SK-MEL-5 cells assessed tumor cell growth at 10^-5 M; design: scale not given: the % may be the effect or the level left; method in brief: as §1
[43] = tested on: MOLT-4; assay: Growth inhibition of human MOLT4 cells
[44] = tested on: M14; assay: Growth inhibition of human M14 cells
[45] = tested on: HCT-116; assay: Growth inhibition of human HCT116 cells assessed tumor cell growth at 10^-5 M; design: scale not given: the % may be the effect or the level left; method in brief: as §1
[46] = tested on: U-251; assay: Growth inhibition of human U251 cells
[47] = tested on: T47D; assay: Growth inhibition of human T47D cells
[48] = tested on: A498; assay: Growth inhibition of human A498 cells assessed tumor cell growth at 10^-5 M; design: scale not given: the % may be the effect or the level left; method in brief: as §1
[49] = Growth inhibition of human RPMI8266 cells
[50] = tested on: SN12C; assay: Growth inhibition of human SN12C cells assessed tumor cell growth at 10^-5 M; design: scale not given: the % may be the effect or the level left; method in brief: as §1
[51] = tested on: RXF 393; assay: Growth inhibition of human RXF393 cells
[52] = read-out: LC50 (the source's name)

SMILES: O=C1/C(=C\c2coc3ccccc3c2=O)c2ccccc2N1c1c(Cl)cccc1Cl
- GI50 [1]: 2.8 µM
- CC50 [1, 52]: > 100 µM
- GI50 [2]: 3.3 µM
- CC50 [2, 52]: > 100 µM
- Activity [3]: 85.69%
- GI50 [4]: 20.8 µM
- CC50 [4, 52]: > 100 µM
- Activity [5]: 42.56%
- GI50 [6]: 3.8 µM
- GI50 [7]: 2.8 µM
- CC50 [7, 52]: > 100 µM
- Activity [8]: 26.65%
- GI50 [9]: 4.4 µM
- GI50 [10]: 2.4 µM
- CC50 [10, 52]: > 100 µM
- Activity [11]: 35%
- GI50 [12]: 9.1 µM
- CC50 [12, 52]: > 100 µM
- Activity [13]: 43.38%
- Activity [14]: 24.59%
- Activity [15]: 10.21%
- Activity [16]: 27.05%
- Activity [17]: 36.04%
- Activity [18]: 37.07%
- Activity [19]: 62.74%
- GI50 [20]: 2 µM
- CC50 [20, 52]: > 100 µM
- GI50 [21]: 3.8 µM
- CC50 [21, 52]: > 100 µM
- Activity [22]: 53%
- Activity [23]: 14.46%
- Activity [24]: 44.09%
- Activity [25]: 19.05%
- Activity [26]: 48.69%
- GI50 [27]: 1.4 µM
- CC50 [27, 52]: > 100 µM
- Activity [28]: 73.67%
- GI50 [29]: 4.1 µM
- CC50 [29, 52]: > 100 µM
- GI50 [30]: 5.4 µM
- CC50 [30, 52]: > 100 µM
- GI50 [31]: 2 µM
- CC50 [31, 52]: > 100 µM
- Activity [32]: 68.24%
- GI50 [33]: 4.3 µM
- CC50 [33, 52]: > 100 µM
- GI50 [34]: 1.3 µM
- CC50 [34, 52]: > 100 µM
- Activity [35]: 16.79%
- GI50 [36]: 1.5 µM
- CC50 [36, 52]: 57.5 µM
- Activity [37]: 54.64%
- GI50 [38]: 4.5 µM
- CC50 [38, 52]: > 100 µM
- GI50 [39]: 3 µM
- CC50 [39, 52]: > 100 µM
- GI50 [40]: 1.6 µM
- CC50 [40, 52]: 97.9 µM
- Activity [41]: 31.61%
- Activity [42]: 20.33%
- GI50 [43]: 2.9 µM
- GI50 [44]: 5.2 µM
- CC50 [44, 52]: > 100 µM
- Activity [45]: 35.61%
- GI50 [46]: 1.4 µM
- CC50 [46, 52]: > 100 µM
- GI50 [47]: 3 µM
- CC50 [47, 52]: > 100 µM
- Activity [48]: 12.65%
- GI50 [49]: 1.2 µM
- CC50 [49, 52]: 69.1 µM
- Activity [50]: 59.48%
- GI50 [51]: 1.8 µM
- CC50 [51, 52]: 69.1 µM
